Assay results taken from ChEMBL document CHEMBL1687913, “Structure-activity relationship, conformational and biological studies of temporin L analogues” (J Med Chem, 2011).
In brackets after ≈: the same amount, converted by molar mass. Where a SMILES comes first, the peptide text is derived from it.

Legend:
[1] = tested on: Acinetobacter baumannii; test: Antibacterial activity against Acinetobacter baumannii ATCC 19606 after 18 to 20 hrs by microbroth dilution method; format: functional
Summary of the method: (§1)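 CLSI microbroth dilution, adapted. Mid-log bacteria, 2 × 10^6 CFU/mL in Mueller-Hinton broth, mixed 1:1 with MH broth holding peptide in serial 2-fold dilutions in 20% ethanol (0.75-48 μM). Incubated 18-20 h at 37 °C; growth read as A600. MIC is the lowest concentration giving 100% growth inhibition.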

[2] = tested on: Acinetobacter junii; test: Antibacterial activity against […] Acinetobacter junii RT-4 after 18 to 20 hrs by microbroth dilution method; format: functional; summary of the method: as §1
[3] = tested on: Enterococcus faecalis; test: Antibacterial activity against Enterococcus faecalis ATCC 29212 after 18 to 20 hrs by microbroth dilution method; format: functional; summary of the method: as §1
[4] = tested on: Escherichia coli; test: Antibacterial activity against Escherichia coli ATCC 25922 after 18 to 20 hrs by microbroth dilution method; format: functional; summary of the method: as §1
[5] = tested on: Escherichia coli; test: Antibacterial activity against Escherichia coli D21 after 18 to 20 hrs by microbroth dilution method; format: functional; summary of the method: as §1
[6] = tested on: Pseudomonas syringae; test: Antibacterial activity against Pseudomonas syringae pv tobaci after 18 to 20 hrs by microbroth dilution method; format: functional; summary of the method: as §1
[7] = tested on: Pseudomonas aeruginosa; test: Antibacterial activity against Pseudomonas aeruginosa ATCC 15692 after 18 to 20 hrs by microbroth dilution method; format: functional; summary of the method: as §1
[8] = tested on: Pseudomonas aeruginosa; test: Antibacterial activity against Pseudomonas aeruginosa ATCC 27853 after 18 to 20 hrs by microbroth dilution method; format: functional; summary of the method: as §1
[9] = tested on: Yersinia pseudotuberculosis; test: Antibacterial activity against Yersinia pseudotuberculosis YPIII after 18 to 20 hrs by microbroth dilution method; format: functional
Summary of the method: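 Broth microdilution adapted from CLSI. Mid-log bacteria at 2 × 10^6 CFU/mL in Mueller-Hinton broth were mixed 1:1 with MH broth containing peptide in serial 2-fold dilutions (peptide in 20% ethanol), 0.75-48 μM. Plates were incubated 18-20 h at 37 °C and growth was read as A600. MIC is the concentration giving 100% growth inhibition.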

[10] = tested on: Priestia megaterium; test: Antibacterial activity against Bacillus megaterium Bm11 after 18 to 20 hrs by microbroth dilution method; format: functional; summary of the method: as §1
[11] = tested on: Staphylococcus aureus; test: Antibacterial activity against Staphylococcus aureus ATCC 25923 after 18 to 20 hrs by microbroth dilution method; format: functional; summary of the method: as §1
[12] = tested on: Staphylococcus aureus; test: Antibacterial activity against Staphylococcus aureus Cowan I after 18 to 20 hrs by microbroth dilution method; format: functional; summary of the method: as §1
[13] = tested on: Staphylococcus capitis; test: Antibacterial activity against Staphylococcus capitis after 18 to 20 hrs by microbroth dilution method; format: functional; summary of the method: as §1
[14] = tested on: Staphylococcus epidermidis; test: Antibacterial activity against Staphylococcus epidermidis ATCC 12228 after 18 to 20 hrs by microbroth dilution method; format: functional; summary of the method: as §1
[15] = tested on: Streptococcus pyogenes; test: Antibacterial activity against Streptococcus pyogenes ATCC 21547 after 18 to 20 hrs by microbroth dilution method; format: functional; summary of the method: as §1
[16] = tested on: Candida albicans; test: Antifungal activity against Candida albicans ATCC 10231 after 18 to 20 hrs by microbroth dilution method; format: functional
Summary of the method: (§2)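 Yeasts tested by adapted CLSI microbroth dilution in Winge medium. Peptide given in serial 2-fold dilutions (0.75-48 μM, made in 20% ethanol). Incubation 18-20 h at 30 °C, read at A600. MIC taken as the concentration giving complete (100%) growth inhibition.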

[17] = tested on: Schizosaccharomyces pombe; test: Antifungal activity against Schizosaccharomyces pombe after 18 to 20 hrs by microbroth dilution method; format: functional; summary of the method: as §2
[18] = tested on: Saccharomyces cerevisiae; test: Antifungal activity against Saccharomyces cerevisiae after 18 to 20 hrs by microbroth dilution method; format: functional; summary of the method: as §2
[19] = Toxicity in human erythrocytes assessed as hemolysis at 24 uM after 40 mins; format: cell-based, Erythrocyte; settings: read-out: Activity
Summary of the method: (§3)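 Human red blood cells suspended in 0.9% (w/v) NaCl and incubated 40 min at 37 °C with gentle mixing with serial 2-fold peptide dilutions (peptide predissolved in 20% ethanol). Spun 5 min at 900g; supernatant read at 415 nm. Cells lysed in distilled water set the 100% lysis reference.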

[20] = Toxicity in human erythrocytes assessed as hemolysis at 12 uM after 40 mins; format: cell-based, Erythrocyte; settings: read-out: Activity; summary of the method: as §3
[21] = Toxicity in human erythrocytes assessed as hemolysis at 6 uM after 40 mins; format: cell-based, Erythrocyte; settings: read-out: Activity; summary of the method: as §3
[22] = Toxicity in human erythrocytes assessed as hemolysis at 3 uM after 40 mins; format: cell-based, Erythrocyte; settings: read-out: Activity; summary of the method: as §3
[23] = Toxicity in human erythrocytes assessed as hemolysis at 1.5 uM after 40 mins; format: cell-based, Erythrocyte; settings: read-out: Activity; summary of the method: as §3

Structure (SMILES)	MIC [1]	MIC [2]	MIC [3]	MIC [4]	MIC [5]	MIC [6]	MIC [7]	MIC [8]	MIC [9]	MIC [10]	MIC [11]	MIC [12]	MIC [13]	MIC [14]	MIC [15]	MIC [16]	MIC [17]	MIC [18]	hemolysis at 40 min, 24 µM [19]	hemolysis at 40 min, 12 µM [20]	also measured
CC[C@H](C)[C@H](NC(=O)[C@H](CCCNC(=N)N)NC(=O)CNC(=O)[C@H](CC(C)C)NC(=O)[C@H](Cc1ccccc1)NC(=O)[C@H](CCCCN)NC(=O)[C@H](CO)NC(=O)[C@H](Cc1ccccc1)NC(=O)[C@H](Cc1c[nH]c2ccccc12)NC(=O)[C@H](CCCNC(=N)N)NC(=O)[C@@H](NC(=O)[C@@H](N)Cc1ccccc1)C(C)C)C(=O)N[C@@H](CC(C)C)C(N)=O (H-FVRWFSKFLGRIL-NH2)	6 µM (≈ 10 µg/mL)	3 µM (≈ 5 µg/mL)	12 µM (≈ 20 µg/mL)	24 µM (≈ 40 µg/mL)	12 µM (≈ 20 µg/mL)	6 µM (≈ 10 µg/mL)	12 µM (≈ 20 µg/mL)	24 µM (≈ 40 µg/mL)	3 µM (≈ 5 µg/mL)	3 µM (≈ 5 µg/mL)	6 µM (≈ 10 µg/mL)	6 µM (≈ 10 µg/mL)	3 µM (≈ 5 µg/mL)	3 µM (≈ 5 µg/mL)	3 µM (≈ 5 µg/mL)	12 µM (≈ 20 µg/mL)	12 µM (≈ 20 µg/mL)	24 µM (≈ 40 µg/mL)	100%	100%	hemolysis at 40 min, 6 µM [21]: 52%; hemolysis at 40 min, 3 µM [22]: 20%; hemolysis at 40 min, 1.5 µM [23]: 7%
CC[C@H](C)[C@H](NC(=O)[C@H](CCCCN)NC(=O)CNC(=O)[C@H](CC(C)C)NC(=O)[C@H](Cc1ccccc1)NC(=O)[C@H](CCCCN)NC(=O)[C@H](CO)NC(=O)[C@H](Cc1ccccc1)NC(=O)[C@H](Cc1c[nH]c2ccccc12)NC(=O)[C@H](CCC(N)=O)NC(=O)[C@@H](NC(=O)[C@@H](N)Cc1ccccc1)C(C)C)C(=O)N[C@@H](CC(C)C)C(N)=O (H-FVQWFSKFLGKIL-NH2)	6 µM (≈ 9.67 µg/mL)	6 µM (≈ 9.67 µg/mL)	12 µM (≈ 19.3 µg/mL)	12 µM (≈ 19.3 µg/mL)	24 µM (≈ 38.7 µg/mL)	24 µM (≈ 38.7 µg/mL)	24 µM (≈ 38.7 µg/mL)	48 µM (≈ 77.4 µg/mL)	6 µM (≈ 9.67 µg/mL)	3 µM (≈ 4.84 µg/mL)	6 µM (≈ 9.67 µg/mL)	12 µM (≈ 19.3 µg/mL)	6 µM (≈ 9.67 µg/mL)	6 µM (≈ 9.67 µg/mL)	6 µM (≈ 9.67 µg/mL)	12 µM (≈ 19.3 µg/mL)	6 µM (≈ 9.67 µg/mL)	6 µM (≈ 9.67 µg/mL)	100%	59%	hemolysis at 40 min, 6 µM [21]: 14%; hemolysis at 40 min, 3 µM [22]: 5%; hemolysis at 40 min, 1.5 µM [23]: 2.6%
CC[C@H](C)[C@H](NC(=O)[C@H](CCCNC(=N)N)NC(=O)CNC(=O)[C@H](CC(C)C)NC(=O)[C@H](Cc1ccccc1)NC(=O)[C@H](CCCCN)NC(=O)[C@H](CO)NC(=O)[C@H](Cc1ccccc1)NC(=O)[C@H](Cc1c[nH]c2ccccc12)NC(=O)[C@H](CCC(N)=O)NC(=O)[C@@H](NC(=O)[C@@H](N)Cc1ccccc1)C(C)C)C(=O)N[C@@H](CC(C)C)C(N)=O [TEMPORIN L]	6 µM (≈ 9.84 µg/mL)	3 µM (≈ 4.92 µg/mL)	6 µM (≈ 9.84 µg/mL)	12 µM (≈ 19.7 µg/mL)	12 µM (≈ 19.7 µg/mL)	6 µM (≈ 9.84 µg/mL)	24 µM (≈ 39.4 µg/mL)	> 48 µM	3 µM (≈ 4.92 µg/mL)	1.5 µM (≈ 2.46 µg/mL)	3 µM (≈ 4.92 µg/mL)	3 µM (≈ 4.92 µg/mL)	1.5 µM (≈ 2.46 µg/mL)	3 µM (≈ 4.92 µg/mL)	6 µM (≈ 9.84 µg/mL)	12 µM (≈ 19.7 µg/mL)	6 µM (≈ 9.84 µg/mL)	6 µM (≈ 9.84 µg/mL)	94%	92%	hemolysis at 40 min, 6 µM [21]: 48%; hemolysis at 40 min, 3 µM [22]: 13%; hemolysis at 40 min, 1.5 µM [23]: 3%
CC[C@H](C)[C@H](NC(=O)[C@H](CCCNC(=N)N)NC(=O)[C@H]1CCCN1C(=O)[C@H](CC(C)C)NC(=O)[C@H](Cc1ccccc1)NC(=O)[C@H](CCCCN)NC(=O)[C@H](CO)NC(=O)[C@H](Cc1ccccc1)NC(=O)[C@H](Cc1c[nH]c2ccccc12)NC(=O)[C@@H]1CCCN1C(=O)[C@@H](NC(=O)[C@@H](N)Cc1ccccc1)C(C)C)C(=O)N[C@@H](CC(C)C)C(N)=O	48 µM (≈ 79.2 µg/mL)	24 µM (≈ 39.6 µg/mL)	48 µM (≈ 79.2 µg/mL)	24 µM (≈ 39.6 µg/mL)	48 µM (≈ 79.2 µg/mL)	> 48 µM	> 48 µM	> 48 µM	24 µM (≈ 39.6 µg/mL)	3 µM (≈ 4.95 µg/mL)	48 µM (≈ 79.2 µg/mL)	24 µM (≈ 39.6 µg/mL)	24 µM (≈ 39.6 µg/mL)	12 µM (≈ 19.8 µg/mL)	24 µM (≈ 39.6 µg/mL)	24 µM (≈ 39.6 µg/mL)	12 µM (≈ 19.8 µg/mL)	12 µM (≈ 19.8 µg/mL)	2.5%	2%	hemolysis at 40 min, 6 µM [21]: 0.6%; hemolysis at 40 min, 3 µM [22]: 1.5%; hemolysis at 40 min, 1.5 µM [23]: 0.4%
